{"data": "Experimental data from different studies", "note": "Compare with care: the assays were run in different laboratories."}
{"SMILES": "CC(=O)N(C)[C@H]1CCN(C(=O)c2cnc3c(c2)C[C@](C)(c2ccc(F)cc2)N3)C1", "test system": "male human, plasma", "setting": "oral, 15 mg, multiple doses, once daily, steady state", "measurement": "AUC(0-t)", "value": "1.97 µM·h"}
{"SMILES": "CC(C)n1c(C2CCNCC2)nc2c([N+](=O)[O-])c(Br)c(Br)cc21", "test system": "human, plasma", "setting": "oral, 125 mg, patients", "measurement": "AUC(0-t)", "value": "1760 ng·h/mL"}
{"SMILES": "COc1ccc2c(c1)CN(C(=O)CCN1CCC(Cc3ccccc3)CC1)CC[S@@+]2[O-]", "test system": "male human, plasma", "setting": "intravenous, 0.6 mg/kg, healthy volunteers", "measurement": "AUC(0-t)", "value": "3180 ng·h/mL"}
{"SMILES": "COc1ccc(-c2c(Nc3ccccn3)[nH]c3c(C4=CCCCC4)c(-c4ccccc4)nn3c2=O)cc1", "test system": "human, plasma", "setting": "oral, 400 mg once daily, multiple doses, steady state, patients", "measurement": "AUC(0-t)", "value": "57300 ng·h/mL"}
{"SMILES": "CC(C)[C@@H](CS(=O)(=O)C(C)C)N1C(=O)[C@@](C)(CC(=O)O)C[C@H](c2cccc(Cl)c2)[C@H]1c1ccc(Cl)cc1", "test system": "FVB mouse, brain", "setting": "oral, 20 mg/kg", "measurement": "unbound tissue/plasma ratio", "value": 0.005}
{"SMILES": "NCc1cc2c(cc1F)C(=O)N(C1CCC(=O)NC1=O)C2 (centres unmarked)", "test system": "male cynomolgus monkey, plasma", "setting": "oral, 0.3 mg/kg", "measurement": "Tmax", "value": "2 h"}
{"SMILES": "COc1ccc(F)cc1C(=O)NCc1ccc(-c2nn([C@@H](C)C(F)(F)F)c(N)c2C(N)=O)cc1", "test system": "human, plasma", "setting": "oral, 200 mg, single dose", "measurement": "AUC(0-inf)", "value": "80800 ng·h/mL"}
{"SMILES": "O=C(COc1ccc(Cl)cc1)NC12CC(c3nnc([C@H]4C[C@@H](OC(F)(F)F)C4)o3)(C1)C2", "test system": "human, plasma", "setting": "oral, 200 mg, multiple doses, once daily, steady state, healthy volunteers", "measurement": "AUC", "value": "242 µM·h"}
